Experimental data pooled from the literature.
Lines come from different studies, so protocols differ.
Target: Beta-adrenergic receptor kinase 1 (GRK2, Homo sapiens, UniProt P25098)
Residues used in one study (P25098 1-689): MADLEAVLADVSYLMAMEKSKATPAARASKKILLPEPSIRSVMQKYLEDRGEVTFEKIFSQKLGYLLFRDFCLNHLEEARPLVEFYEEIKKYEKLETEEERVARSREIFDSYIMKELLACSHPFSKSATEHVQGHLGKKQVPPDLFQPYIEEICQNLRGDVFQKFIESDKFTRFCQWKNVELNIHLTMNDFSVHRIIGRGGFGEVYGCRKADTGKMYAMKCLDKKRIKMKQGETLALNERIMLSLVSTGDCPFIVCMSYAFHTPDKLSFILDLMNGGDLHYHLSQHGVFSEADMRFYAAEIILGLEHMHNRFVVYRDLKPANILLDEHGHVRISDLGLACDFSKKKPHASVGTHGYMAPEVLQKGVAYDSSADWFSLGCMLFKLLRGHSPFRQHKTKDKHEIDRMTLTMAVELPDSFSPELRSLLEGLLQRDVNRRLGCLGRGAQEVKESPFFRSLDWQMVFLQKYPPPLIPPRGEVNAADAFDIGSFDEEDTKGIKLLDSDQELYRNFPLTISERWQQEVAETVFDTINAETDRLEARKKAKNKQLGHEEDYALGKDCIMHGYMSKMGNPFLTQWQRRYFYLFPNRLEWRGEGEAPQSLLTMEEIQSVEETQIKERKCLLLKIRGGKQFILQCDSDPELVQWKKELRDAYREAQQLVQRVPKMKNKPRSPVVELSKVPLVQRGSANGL

`CN(c1nccc(-c2cnn3ncccc23)n1)C1CC1` has a remaining binding of 64% (binding; 1 µM).
The remaining binding of `O=C(Nc1c[nH]nc1C(=O)NC1CCNCC1)c1cc(F)cc(F)c1` is reported as 100% (binding; competition with immobilised ligand; 1 µM).
With `O=C(NCCCN1CCOCC1)c1ccc(Nc2ncc(Cl)c(-c3ccc(Cl)s3)n2)cc1` the remaining binding was 91% (binding; competition with immobilised ligand; 1 µM).
The remaining binding of `C=CC(=O)N1CCC(C(=O)NCC(=O)N2CCN(c3nc(-c4cnc(N)nc4C(F)F)nc(N4CCOCC4)n3)CC2)CC1` is reported as 100% (binding; competition with immobilised ligand; 1 µM).
`F[C@@H]1CCN(c2nccc(-c3cnn4ncccc34)n2)C1` gave a remaining binding of 54% (binding; 1 µM).
With `Cc1nc(Cc2cccc(C(F)(F)F)c2)sc1-c1ccc(C(N)=O)nc1` the remaining binding was 100% (cell-free assay; competition with immobilised ligand; 1 µM).
The remaining binding of `C[C@H]1CCN(c2nccc(-c3cnn4ncccc34)n2)C1` is reported as 50% (binding; competition with immobilised ligand; 1 µM).
`CNCc1ccccc1-c1csc([C@@H](C)Nc2nc(C)nc3cc(OC)c(OC)cc23)c1` has a remaining binding of 86% (cell-free assay; competition with immobilised ligand; 1 µM).
`CN(CCCC(F)(F)F)c1nccc(-c2cnn3ncccc23)n1` gave a remaining binding of 61% (binding; competition with immobilised ligand; 1 µM).
`C[C@@H](c1ccc(-n2cnc3c(N)ncnc32)cc1)N1CCc2nn(C)c(Cc3ccccc3)c2C1=O` gave a remaining binding of 67% (binding; competition with immobilised ligand; 0.1 µM).
`c1cncc(-c2cccc(Nc3nccc(NC4CCCCC4)n3)c2)c1` has a remaining binding of 100% (binding; competition with immobilised ligand; 10 µM).
`c1ccc(N2CCN(Cc3nc4ccccc4[nH]3)CC2)nc1` gave a remaining binding of 90% (binding; competition with immobilised ligand; 1 µM).
The remaining binding of `O=C(NCCCN1CCOCC1)c1ccc(Nc2nccc(-c3cc4ccccc4s3)n2)cc1` is reported as 65% (binding; competition with immobilised ligand; 1 µM).
`c1cnn2ncc(-c3ccnc(N4CCC45COC5)n3)c2c1` has a remaining binding of 48% (binding; competition with immobilised ligand; 1 µM).
The remaining binding of `CCCCN(CCCC)C(=O)CN1C[C@H](c2cc(OC)c3c(c2)OCO3)[C@@H](C(=O)O)[C@@H]1CC(C)(C)CCC` is reported as 71.8% (cell-free assay; competition with immobilised ligand; 1 µM).
`Cc1cnc(Nc2ccc(C(=O)N3CCC(N4CCCC4)CC3)cc2)nc1-c1cc2ccccc2s1` has a remaining binding of 56% (binding; competition with immobilised ligand; 1 µM).
`Cc1c(C(=O)O)cc(-c2ccc(C3CCNCC3)cc2)c2ccc(-c3ccc(C(F)(F)F)cc3)cc12` has a remaining binding of 100% (binding; competition with immobilised ligand; 1 µM).
`COc1cnc(Nc2cccc(S(N)(=O)=O)c2)nc1N1CCN(c2ccccc2)C(=O)C1` has a remaining binding of 68% (binding; competition with immobilised ligand; 1 µM).
For `Cc1cnn2ncc(-c3ccnc(N(C)C)n3)c2c1`, the remaining binding was 50% (binding; 1 µM).
`CNC(=O)Nc1ccc2c(c1)CC[C@@]21OC(=O)N(CC(=O)N(Cc2ccc(F)cc2)[C@@H](C)C(F)(F)F)C1=O` gave a remaining binding of 74% (cell-free assay; competition with immobilised ligand; 1 µM).
